Measurements from ChEMBL document CHEMBL1141183, “Development of potent mu-opioid receptor ligands using unique tyrosine analogues of endomorphin-2” (J Med Chem, 2005).
The source made the active and inactive calls. The calls are words filed in the database; no cut-off is given here.

Tests used:
[1] = biological target: Delta-type opioid receptor (Rattus norvegicus, UniProt P33533); experiment: Inhibition of [3H]DPDPE binding to delta-Opioid receptor
How it was run: (§1)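 Synaptosomal membranes preincubated to remove endogenous opioids, washed, stored at -80 °C with protease inhibitor. μ sites labelled with [3H]DAMGO, δ with [3H]DPDPE; nonspecific binding set by 2 µM unlabelled peptide. Filtration on polyethylenimine-soaked GF/C filters, scintillation counting. Five to seven peptide doses in duplicate, several preparations. Ki by Cheng-Prusoff.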

[2] = biological target: Opioid receptors; mu & delta (Rattus norvegicus) (UniProt P33533+P33535); experiment: Relative binding to delta and mu Opioid receptors (ratio of Ki); assay type: protein assay
Mu-type opioid receptor [3] = biological target: Mu-type opioid receptor (Rattus norvegicus, UniProt P33535); experiment: Inhibition of [3H]DAMGO binding to mu-Opioid receptor; how it was run: as §1
Mu-type opioid receptor [4] = biological target: Mu-type opioid receptor (Cavia porcellus, UniProt P97266); experiment: In vitro inhibition of opioid receptor mu using isolated guinea pig ileum; assay type: tissue-based
How it was run: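 Myenteric plexus longitudinal muscle strips (2-3 cm) from small intestine of male Hartley guinea pigs, in organ bath with physiological salt buffer, pH 7.5, for μ-receptor agonism.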

[5] = biological target: Delta-type opioid receptor (Mus musculus, UniProt P32300); experiment: In vitro inhibition of opioid receptor delta using mouse vas deferens; assay type: tissue-based
Mus musculus = organism: Mus musculus; experiment: Inhibition of electrically evoked contraction in mice by tail flick method; nd=None detected; assay type: functional, organism-based

Opioid receptors; mu & delta (Rattus norvegicus), sequence (P33533 whole entry, looked up): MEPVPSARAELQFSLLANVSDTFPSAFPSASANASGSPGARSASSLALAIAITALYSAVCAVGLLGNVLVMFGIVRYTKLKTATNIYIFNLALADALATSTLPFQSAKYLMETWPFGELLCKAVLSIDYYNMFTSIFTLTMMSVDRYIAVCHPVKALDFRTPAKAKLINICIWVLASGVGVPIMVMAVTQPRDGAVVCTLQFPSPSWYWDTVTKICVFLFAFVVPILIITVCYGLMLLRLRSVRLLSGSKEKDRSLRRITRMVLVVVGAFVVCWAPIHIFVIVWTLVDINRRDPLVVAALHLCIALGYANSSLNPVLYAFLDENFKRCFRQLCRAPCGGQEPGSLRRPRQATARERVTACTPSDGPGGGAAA
Opioid receptors; mu & delta (Rattus norvegicus), sequence (P33535 whole entry, looked up): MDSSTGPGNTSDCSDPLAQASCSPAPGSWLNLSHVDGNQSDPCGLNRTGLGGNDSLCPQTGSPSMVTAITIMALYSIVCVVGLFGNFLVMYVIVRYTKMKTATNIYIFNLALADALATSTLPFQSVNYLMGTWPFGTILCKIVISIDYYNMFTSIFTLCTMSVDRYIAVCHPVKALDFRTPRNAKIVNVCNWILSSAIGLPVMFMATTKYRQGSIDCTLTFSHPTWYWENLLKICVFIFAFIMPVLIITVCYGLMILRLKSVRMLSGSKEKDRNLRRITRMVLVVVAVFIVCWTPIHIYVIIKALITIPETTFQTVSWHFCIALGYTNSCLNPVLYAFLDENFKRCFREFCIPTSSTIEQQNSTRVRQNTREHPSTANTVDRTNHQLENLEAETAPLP
Delta-type opioid receptor (Rattus norvegicus, UniProt P33533), sequence (P33533 whole entry): as the sequence (P33533 whole entry, looked up) above
Delta-type opioid receptor (Mus musculus, UniProt P32300), sequence (P32300 whole entry): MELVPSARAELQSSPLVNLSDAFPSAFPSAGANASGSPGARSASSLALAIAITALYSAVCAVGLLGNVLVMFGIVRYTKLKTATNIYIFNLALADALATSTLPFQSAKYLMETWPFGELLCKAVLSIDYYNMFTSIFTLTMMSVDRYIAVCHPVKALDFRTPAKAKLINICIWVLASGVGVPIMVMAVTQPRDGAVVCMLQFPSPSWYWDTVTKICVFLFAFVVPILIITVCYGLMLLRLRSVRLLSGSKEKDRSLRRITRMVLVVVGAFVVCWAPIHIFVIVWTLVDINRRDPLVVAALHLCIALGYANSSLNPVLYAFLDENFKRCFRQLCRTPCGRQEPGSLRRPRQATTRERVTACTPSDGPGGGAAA
Mu-type opioid receptor (Cavia porcellus, UniProt P97266), sequence (P97266 whole entry): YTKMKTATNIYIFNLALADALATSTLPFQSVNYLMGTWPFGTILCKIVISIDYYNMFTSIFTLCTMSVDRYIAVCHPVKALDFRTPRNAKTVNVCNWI
Mu-type opioid receptor (Rattus norvegicus, UniProt P33535), sequence (P33535 whole entry): as the sequence (P33535 whole entry, looked up) above

Row | Structure (SMILES) | Ki [1] [nM] | Ratio [2] | Ki (Mu-type opioid receptor [3]) [nM] | IC50 (Mu-type opioid receptor [4]) [nM] | IC50 [5] [nM] | inhibition (Mus musculus)
1 | Cc1cc(O)c(C)c(C)c1C[C@H](N)C(=O)N1CCC[C@H]1C(=O)N[C@@H](Cc1ccccc1)C(=O)N[C@@H](Cc1ccccc1)C(N)=O | 593 | 5350 | 0.111 | 2.31 | 46.4 | –
2 | CC(C)c1cc(O)cc(C(C)C)c1C[C@H](N)C(=O)N1CCC[C@H]1C(=O)N[C@@H](Cc1ccccc1)C(=O)N[C@@H](Cc1ccccc1)C(N)=O | 105 | 46 | 2.29 | 299 | > 10000 | inactive
3 | CCc1cc(O)cc(CC)c1C[C@H](N)C(=O)N1CCC[C@H]1C(=O)N[C@@H](Cc1ccccc1)C(=O)N[C@@H](Cc1ccccc1)C(N)=O | 69.7 | 830 | 0.084 | 0.903 | 47.1 | –
4 | Cc1cc(O)cc(C(C)C)c1C[C@H](N)C(=O)N1CCC[C@H]1C(=O)N[C@@H](Cc1ccccc1)C(=O)N[C@@H](Cc1ccccc1)C(N)=O | 190 | 1270 | 0.15 | 10.6 | 601 | –
5 | Cc1cc(O)ccc1C[C@H](N)C(=O)N1CCC[C@H]1C(=O)N[C@@H](Cc1ccccc1)C(=O)N[C@@H](Cc1ccccc1)C(N)=O | 529 | 4000 | 0.132 | 0.924 | 28.7 | –
6 | CCc1cc(O)cc(C)c1C[C@H](N)C(=O)N1CCC[C@H]1C(=O)N[C@@H](Cc1ccccc1)C(=O)N[C@@H](Cc1ccccc1)C(N)=O | 55.7 | 884 | 0.063 | 0.623 | 1.08 | –
